Measurements from paper PMC4141080 (FEBS Open Bio, 2014).

Assays:
Type in all cases: biochemical, Aplysia kurodai
Settings in all cases: standard assay 37 °C; pH of kinetics not told
[1] = system: ApAGL74 (74-kDa α-glucosidase); test: fluorometric 4-methylumbelliferone release
Outline: (§1)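 Each α-glucosidase was purified from sea hare digestive fluid. The fluid was squeezed from the stomach lumen, cut with 0–60% ammonium sulfate, then run through ion-exchange, phenyl-Sepharose, Sephacryl S-100 and Mono Q chromatography, with purity checked by SDS–PAGE. Substrate was 4-MU-α-glucoside. Released 4-methylumbelliferone was read fluorometrically (ex 365 nm, em 450 nm). One unit releases 1 μmol 4-methylumbelliferone/min at 37 °C.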

[2] = system: ApAGL86 (86-kDa α-glucosidase); test: fluorometric 4-methylumbelliferone release
Outline: as §1

[3] = system: ApAGL74 (74-kDa α-glucosidase); test: glucose release
Outline: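 The α-glucosidase was purified chromatographically from the ammonium sulfate (0–60%) fraction of stomach-lumen digestive fluid of sea hare. Glucose liberated from substrate was quantified with a glucose oxidase-based kit.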

[4] = system: ApAGL86 (86-kDa α-glucosidase); test: glucose release

Row | Km [1] [µM] | Km [2] [µM] | Km [3] [mM] | Km [4] [mM] | SMILES
1 | 47.9 ± 10.6 | 412 ± 6 |  |  | Cc1cc(=O)oc2cc(O[C@H]3O[C@H](CO)[C@@H](O)[C@H](O)[C@H]3O)ccc12 [4MU-α-glucoside]
2 |  |  | 14.2 ± 0.9 | 16.5 ± 0.05 | OC[C@H]1O[C@H](OC[C@H]2OC(O)[C@H](O)[C@@H](O)[C@@H]2O)[C@H](O)[C@@H](O)[C@@H]1O (stereo partly shown) [Isomaltose]
3 |  |  | 4.98 ± 0.06 |  | OC[C@H]1O[C@H](O[C@H]2[C@H](O)[C@@H](O)C(O)O[C@@H]2CO)[C@H](O)[C@@H](O)[C@@H]1O (stereo partly shown) [Maltose]
4 |  |  | 31.7 ± 2.1 | 33.6 ± 1.55 | OC[C@H]1O[C@@](CO)(O[C@H]2O[C@H](CO)[C@@H](O)[C@H](O)[C@H]2O)[C@@H](O)[C@@H]1O [Sucrose]
